The text below walks through data of the M2OR odorant receptor database.

Holding throughout (details): stereoisomer not certain
One assay concerns the target T1, UniProt L7MU75.
T1 sequence (whole entry): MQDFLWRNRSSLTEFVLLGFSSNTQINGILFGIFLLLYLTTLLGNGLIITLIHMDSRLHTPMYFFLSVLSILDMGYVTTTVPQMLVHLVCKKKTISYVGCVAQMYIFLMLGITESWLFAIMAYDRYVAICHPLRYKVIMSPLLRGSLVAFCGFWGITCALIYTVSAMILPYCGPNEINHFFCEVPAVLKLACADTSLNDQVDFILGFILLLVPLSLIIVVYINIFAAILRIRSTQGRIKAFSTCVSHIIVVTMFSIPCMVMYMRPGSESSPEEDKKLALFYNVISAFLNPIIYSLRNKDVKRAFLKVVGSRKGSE
In a few lines: (§1)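 Each entry records the cell line, G-protein, co-transfected protein and tags used. Methods varied with the source, often transient luciferase assays in mammalian cell lines. A receptor–molecule pair is called responsive (active) if the original authors judged its signal statistically different from baseline and non-responsive (inactive) otherwise.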

The next assay addresses T2, UniProt L7N210.
T2 sequence (whole entry): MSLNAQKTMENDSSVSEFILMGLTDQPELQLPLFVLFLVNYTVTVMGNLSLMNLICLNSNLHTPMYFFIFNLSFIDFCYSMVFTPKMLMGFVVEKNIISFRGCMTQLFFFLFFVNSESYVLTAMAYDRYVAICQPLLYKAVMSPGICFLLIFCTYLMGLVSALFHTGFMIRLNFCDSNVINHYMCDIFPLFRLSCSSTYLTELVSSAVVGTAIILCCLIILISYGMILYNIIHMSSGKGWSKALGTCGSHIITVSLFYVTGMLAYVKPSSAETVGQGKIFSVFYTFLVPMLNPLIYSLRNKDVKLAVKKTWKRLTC
In a few lines:
as §1

The next assay concerns the target T3, UniProt Q7TQV4.
T3 sequence (whole entry): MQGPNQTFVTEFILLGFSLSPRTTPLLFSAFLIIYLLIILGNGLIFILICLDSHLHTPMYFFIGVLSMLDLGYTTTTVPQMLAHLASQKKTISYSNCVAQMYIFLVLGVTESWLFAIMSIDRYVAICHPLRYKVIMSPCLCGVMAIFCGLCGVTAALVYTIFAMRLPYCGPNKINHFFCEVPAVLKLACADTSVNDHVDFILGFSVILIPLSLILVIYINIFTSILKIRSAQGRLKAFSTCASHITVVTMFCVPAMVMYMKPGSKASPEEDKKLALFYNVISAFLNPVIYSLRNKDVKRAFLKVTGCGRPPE
An outline of the steps:
as §1

A further assay has as its target T4, UniProt Q7TR71.
T4 sequence (whole entry): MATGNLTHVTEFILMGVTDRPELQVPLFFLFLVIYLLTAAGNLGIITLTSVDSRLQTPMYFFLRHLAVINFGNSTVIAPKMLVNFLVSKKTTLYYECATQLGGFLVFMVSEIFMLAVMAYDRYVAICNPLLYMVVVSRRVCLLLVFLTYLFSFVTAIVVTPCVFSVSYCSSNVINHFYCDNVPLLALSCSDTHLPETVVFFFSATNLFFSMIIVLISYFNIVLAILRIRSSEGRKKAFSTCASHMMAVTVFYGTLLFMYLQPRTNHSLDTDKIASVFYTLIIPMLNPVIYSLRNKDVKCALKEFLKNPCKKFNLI
In a few lines:
as §1

Another assay has as its target T5, UniProt Q7TRA3.
T5 sequence (whole entry): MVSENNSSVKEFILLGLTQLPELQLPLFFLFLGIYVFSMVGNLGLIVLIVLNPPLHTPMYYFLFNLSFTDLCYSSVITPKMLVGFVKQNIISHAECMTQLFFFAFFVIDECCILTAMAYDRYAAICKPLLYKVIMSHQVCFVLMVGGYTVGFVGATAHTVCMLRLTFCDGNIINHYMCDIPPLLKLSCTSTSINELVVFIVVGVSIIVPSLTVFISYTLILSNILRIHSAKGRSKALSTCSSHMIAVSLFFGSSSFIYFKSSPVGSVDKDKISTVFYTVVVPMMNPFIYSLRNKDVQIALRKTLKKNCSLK
An outline of the steps: as §1

For a further assay, the target named is T6, UniProt Q7TRE4.
T6 sequence (whole entry): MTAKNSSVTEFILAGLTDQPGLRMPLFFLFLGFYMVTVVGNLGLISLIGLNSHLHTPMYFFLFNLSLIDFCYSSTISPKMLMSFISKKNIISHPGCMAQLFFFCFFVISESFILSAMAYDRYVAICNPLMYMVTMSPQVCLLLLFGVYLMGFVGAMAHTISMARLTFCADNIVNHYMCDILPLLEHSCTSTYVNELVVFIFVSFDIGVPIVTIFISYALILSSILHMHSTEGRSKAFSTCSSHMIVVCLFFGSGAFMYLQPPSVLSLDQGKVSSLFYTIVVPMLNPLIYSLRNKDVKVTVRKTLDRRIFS
An outline of the steps:
as §1

A further assay concerns the target T7, UniProt Q3KPB0.
T7 sequence (whole entry): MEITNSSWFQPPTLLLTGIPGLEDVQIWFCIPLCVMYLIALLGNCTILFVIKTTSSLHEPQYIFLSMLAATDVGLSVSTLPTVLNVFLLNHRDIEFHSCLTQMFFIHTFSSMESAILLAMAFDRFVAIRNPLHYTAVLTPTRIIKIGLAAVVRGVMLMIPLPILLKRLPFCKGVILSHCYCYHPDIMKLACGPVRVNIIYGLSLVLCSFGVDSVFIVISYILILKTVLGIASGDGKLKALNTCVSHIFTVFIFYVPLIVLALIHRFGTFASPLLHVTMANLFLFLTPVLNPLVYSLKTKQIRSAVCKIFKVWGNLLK
In a few lines: as §1

For another assay, the target named is T8, UniProt Q3U0P3.
T8 sequence (whole entry): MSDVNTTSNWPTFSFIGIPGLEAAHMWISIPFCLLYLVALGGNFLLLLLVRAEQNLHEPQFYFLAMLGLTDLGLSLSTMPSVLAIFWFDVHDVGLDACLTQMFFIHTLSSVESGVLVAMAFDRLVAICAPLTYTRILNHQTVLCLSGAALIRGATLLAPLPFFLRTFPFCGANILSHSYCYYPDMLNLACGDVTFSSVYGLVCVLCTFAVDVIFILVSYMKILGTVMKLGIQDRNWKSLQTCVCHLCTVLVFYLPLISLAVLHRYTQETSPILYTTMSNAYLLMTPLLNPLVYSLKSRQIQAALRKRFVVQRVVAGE
An outline of the steps: as §1

A further assay addresses T9, UniProt Q7TQU8.
T9 sequence (whole entry): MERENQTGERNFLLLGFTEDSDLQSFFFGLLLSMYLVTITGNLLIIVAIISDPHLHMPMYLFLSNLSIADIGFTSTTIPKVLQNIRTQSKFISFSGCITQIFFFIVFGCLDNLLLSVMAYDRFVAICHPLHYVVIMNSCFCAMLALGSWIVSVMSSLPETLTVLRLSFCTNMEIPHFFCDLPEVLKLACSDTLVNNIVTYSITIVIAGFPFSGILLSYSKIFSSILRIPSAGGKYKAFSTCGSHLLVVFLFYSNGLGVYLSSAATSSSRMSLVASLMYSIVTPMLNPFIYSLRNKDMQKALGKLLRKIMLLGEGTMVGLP
In a few lines: as §1

A further assay deals with T10, UniProt Q7TR79.
T10 sequence (whole entry): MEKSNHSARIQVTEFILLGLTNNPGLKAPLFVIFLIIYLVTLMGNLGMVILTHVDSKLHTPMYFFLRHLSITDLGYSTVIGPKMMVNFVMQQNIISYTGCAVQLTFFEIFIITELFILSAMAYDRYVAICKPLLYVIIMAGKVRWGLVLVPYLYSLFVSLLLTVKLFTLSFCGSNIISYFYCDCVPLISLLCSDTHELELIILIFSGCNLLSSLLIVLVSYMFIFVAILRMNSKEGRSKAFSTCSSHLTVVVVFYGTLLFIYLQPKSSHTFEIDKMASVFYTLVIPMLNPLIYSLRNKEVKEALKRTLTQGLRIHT
An outline of the steps:
as §1

In another assay the target is T11, UniProt L7N0P5.
T11 sequence (whole entry): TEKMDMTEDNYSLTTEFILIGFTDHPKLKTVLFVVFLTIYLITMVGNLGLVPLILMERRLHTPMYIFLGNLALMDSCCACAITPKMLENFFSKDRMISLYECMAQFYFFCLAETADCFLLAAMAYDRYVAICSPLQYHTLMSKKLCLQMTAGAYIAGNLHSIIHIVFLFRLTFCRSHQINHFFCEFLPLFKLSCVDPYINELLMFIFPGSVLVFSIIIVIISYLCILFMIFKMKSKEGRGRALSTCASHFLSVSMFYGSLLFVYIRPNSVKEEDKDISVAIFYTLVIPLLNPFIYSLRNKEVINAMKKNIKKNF
An outline of the steps:
as §1

The target in another assay is T12, UniProt Q7TRM0.
T12 sequence (whole entry): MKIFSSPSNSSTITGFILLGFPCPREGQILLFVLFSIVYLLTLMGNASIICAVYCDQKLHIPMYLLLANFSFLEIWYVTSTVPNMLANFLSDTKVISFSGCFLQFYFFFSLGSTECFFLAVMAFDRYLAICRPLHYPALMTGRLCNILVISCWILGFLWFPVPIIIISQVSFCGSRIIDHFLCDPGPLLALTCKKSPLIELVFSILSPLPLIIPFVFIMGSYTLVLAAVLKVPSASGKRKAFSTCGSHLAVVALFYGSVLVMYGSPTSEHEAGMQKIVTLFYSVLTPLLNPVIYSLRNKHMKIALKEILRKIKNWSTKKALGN
An outline of the steps: as §1

The target of another assay is T13, UniProt Q7TRN9.
T13 sequence (whole entry): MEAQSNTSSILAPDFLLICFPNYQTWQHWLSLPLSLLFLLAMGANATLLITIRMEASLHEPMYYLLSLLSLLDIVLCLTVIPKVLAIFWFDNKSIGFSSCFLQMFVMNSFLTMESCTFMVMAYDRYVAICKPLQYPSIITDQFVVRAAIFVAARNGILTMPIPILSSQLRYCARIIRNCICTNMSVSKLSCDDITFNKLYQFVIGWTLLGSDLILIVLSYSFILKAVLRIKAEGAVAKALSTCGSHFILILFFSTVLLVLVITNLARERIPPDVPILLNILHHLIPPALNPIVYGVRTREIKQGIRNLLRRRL
An outline of the steps:
as §1

With `CCC(C(=O)O)c1ccccc1` (centres undefined), the “odorant receptor agonist call” value with UniProt L7MU75, with UniProt L7N210, with UniProt Q7TQV4, with UniProt Q7TR71, with UniProt Q7TRA3 and with UniProt Q7TRE4 was “inactive” in each case.
As to `CNc1ccccc1C(=O)OC`, the “odorant receptor agonist call” value with UniProt L7MU75, with UniProt Q3KPB0, with UniProt Q3U0P3, in the assay with UniProt Q7TQU8 and with UniProt Q7TR79 was “inactive” each time. Further, the “odorant receptor agonist call” value with UniProt L7N210 is “active”.
For the molecule `Cc1cncc(C)n1`, the “odorant receptor agonist call” value with UniProt L7N0P5 was “active”.
For the molecule `O=C(O)CCCCBr`, the “odorant receptor agonist call” value with UniProt Q7TRM0 and with UniProt Q7TRN9 was “inactive” each time.
Take `CCc1nccnc1OC`: in the assay with UniProt L7N0P5, the “odorant receptor agonist call” value is “active”.
As for `Cc1cnc(C)c(C)n1`, the “odorant receptor agonist call” value with UniProt L7N0P5 was “active”.
Consider `CCCCOC(=O)C(C)OC(=O)CCC` (centres undefined), for which the “odorant receptor agonist call” value with UniProt L7N210, with UniProt Q7TQV4, with UniProt Q7TR71, with UniProt Q7TRA3 and in the assay with UniProt Q7TRE4 was “inactive” each time.
With `CCc1nccnc1C(C)=O`, the “odorant receptor agonist call” value with UniProt L7N0P5 was “active”.
The same measure, in the same setting: to `COc1nccnc1CC(C)C` belongs “active”.
